Measurements taken from ChEMBL document CHEMBL1148471, “Synthesis of mono- and bisdihydrodipyridopyrazines and assessment of their DNA binding and cytotoxic properties” (J Med Chem, 2004).
Each block holds one molecule with its values, some of them ahead of it. Activity calls are given as the source filed them. The rule behind the calls is not given here.

What was measured:
L1210 [1] = assay: Inhibitory concentration against L1210 murine leukemia cell line; format: functional, cell-based; settings: Mus musculus
Summary of the method: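 L1210 cells grown in RPMI 1640 with 10% fetal calf serum, 2 mM L-glutamine, penicillin/streptomycin and 10 mM HEPES (pH 7.4). Cells exposed 48 h to graded concentrations (nine serial dilutions, triplicate). Viability read by microculture tetrazolium assay. IC50 = concentration reducing optical density by 50% versus untreated controls.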

L1210 [2] = assay: Percentage of L1210 cell line in G2M-phase of cell cycle at 10 uM; format: functional, Mus musculus
Summary of the method: (§1)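 L1210 cells (2.5 × 10^5 cells/mL) incubated 21 h with compound at the stated concentration. Cells fixed in 70% ethanol, then stained 30 min at 20 °C in PBS with 100 µg/mL RNase and 25 µg/mL propidium iodide. Flow cytometry on 10^4 cells per sample, 488 nm excitation, 615 nm long-pass emission. Output is the percentage of cells in each cycle phase.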

L1210 [3] = assay: Percentage of L1210 cell line in S-phase of cell cycle at 100 uM; format: functional, Mus musculus; summary of the method: as §1
L1210 [4] = assay: Percentage of L1210 cell line in G2M-phase of cell cycle at 25 uM; format: functional, Mus musculus; summary of the method: as §1
L1210 [5] = assay: Percentage of L1210 cell line in G2M-phase of cell cycle at 50 uM; format: functional, Mus musculus; summary of the method: as §1
L1210 [6] = assay: Percentage of L1210 cell line in G2M-phase of cell cycle at 20 uM; format: functional, Mus musculus; summary of the method: as §1
L1210 [7] = assay: Percentage of L1210 cell line in 8 N-phase of cell cycle at 10 uM; format: functional, Mus musculus; summary of the method: as §1
L1210 [8] = assay: Toxicity of compound was tested at 25 uM;Toxic; format: cell-based; settings: mouse, l1210, 25 µM
L1210 [9] = assay: Percentage of L1210 cell line in G2M-phase of cell cycle at 1 uM; format: functional, Mus musculus; summary of the method: as §1
L1210 [10] = assay: Percentage of L1210 cell line in 8 N-phase of cell cycle at 1 uM; format: functional, Mus musculus; summary of the method: as §1
L1210 [11] = assay: Percentage of L1210 cell line in 8 N-phase of cell cycle at 1 uM; Toxic; format: toxicity, cell-based; settings: mouse, l1210, 1 µM; summary of the method: as §1
L1210 [12] = assay: Percentage of L1210 cell line in G2M-phase of cell cycle at 100 uM; format: functional, Mus musculus; summary of the method: as §1
L1210 [13] = assay: Percentage of L1210 cell line in S-phase of cell cycle at 100 uM; NS = no specific effect (toxic at 5 uM); format: functional, cell-based; settings: Mus musculus; summary of the method: as §1
L1210 [14] = assay: Percentage of L1210 cell line in G2M-phase of cell cycle at 5 uM; format: functional, Mus musculus; summary of the method: as §1
L1210 [15] = assay: Percentage of L1210 cell line in 8 N-phase of cell cycle at 5 uM; format: functional, Mus musculus; summary of the method: as §1
L1210 [16] = assay: Percentage of L1210 cell line in G2M-phase of cell cycle at 2 uM; format: functional, Mus musculus; summary of the method: as §1
L1210 [17] = assay: Percentage of L1210 cell line in G2M-phase of cell cycle at 0.5 uM; format: functional, Mus musculus; summary of the method: as §1
L1210 [18] = assay: Percentage of L1210 cell line in 8 N-phase of cell cycle at 0.5 uM; format: functional, Mus musculus; summary of the method: as §1
L1210 [19] = assay: Percentage of L1210 cell line in G1-phase of cell cycle at 25 uM; format: functional, Mus musculus; summary of the method: as §1
L1210 [20] = assay: Percentage of L1210 cell line in S-phase of cell cycle at 100 uM; NS = no specific effect (toxic at 10 uM); format: functional, cell-based; settings: Mus musculus; summary of the method: as §1
L1210 [21] = assay: Percentage of L1210 cell line in S-phase of cell cycle at 100 uM; NS = no specific effect (toxic at 2 uM); format: functional, cell-based; settings: Mus musculus; summary of the method: as §1

Compound: CN(C)CCCNC(=O)c1ccc2c(n1)N(C)c1ncccc1N2C
IC50 (L1210 [1]): 1700 nM
Activity (L1210 [2]): 67%

Compound: CN1c2cccnc2N(C)c2cccnc21
IC50 (L1210 [1]): 31100 nM
Activity (L1210 [3]): 51%

Compound: CN(C)CCCNCc1ccc2c(n1)N(C)c1cccnc1N2C
IC50 (L1210 [1]): 9200 nM
Activity (L1210 [4]): 39%

Compound: CN1c2ccc(C=O)nc2N(C)c2cccnc21
IC50 (L1210 [1]): 21600 nM
Activity (L1210 [5]): 90%

Compound: CN1c2cccnc2N(C)c2nc(CNCCNCCNCCNCc3ccc4c(n3)N(C)c3ncccc3N4C)ccc21
IC50 (L1210 [1]): 4100 nM
Activity (L1210 [6]): 70%

Compound: CN(C)CCNCc1ccc2c(n1)N(C)c1ncccc1N2C
IC50 (L1210 [1]): 11300 nM
Activity (L1210 [7]): 4%
Activity (L1210 [2]): 47%

Compound: CN(C)CCCCCNCc1ccc2c(n1)N(C)c1ncccc1N2C
IC50 (L1210 [1]): 500 nM
Activity (L1210 [8]): Toxic

Compound: CN(C)CCCNCc1ccc2c(n1)N(C)c1ncccc1N2C
IC50 (L1210 [1]): 170 nM
Activity (L1210 [9]): 66%
Activity (L1210 [10]): 14%

Compound: CN(C)CCCN(C)Cc1ccc2c(n1)N(C)c1ncccc1N2C
IC50 (L1210 [1]): 11500 nM

Compound: CN1c2cccnc2N(C)c2nc(CNCCCN)ccc21
IC50 (L1210 [1]): 140 nM
Activity (L1210 [11]): Toxic
Activity (L1210 [9]): 65%

Compound: CN1c2cccnc2N(C)c2ncccc21
IC50 (L1210 [1]): 34000 nM
Activity (L1210 [12]): 34%
Activity (L1210 [3]): 49%

Compound: CN1c2cccnc2N(C)c2nc(CNCCCOCCCNCc3ccc4c(n3)N(C)c3ncccc3N4C)ccc21
IC50 (L1210 [1]): 680 nM
Activity (L1210 [14]): 78%
Activity (L1210 [15]): 18%

Compound: CN(C)CCC(=O)NCc1ccc2c(n1)N(C)c1ncccc1N2C
IC50 (L1210 [1]): 21100 nM

Compound: CN(C)CCCCNCc1ccc2c(n1)N(C)c1ncccc1N2C
IC50 (L1210 [1]): 140 nM
Activity (L1210 [17]): 54%
Activity (L1210 [18]): 32%

Compound: CN(C)CCNCc1ccc2c(n1)N(C)c1cccnc1N2C
Activity (L1210 [19]): 55%
IC50 (L1210 [1]): 26700 nM

Compound: CN1c2cccnc2N(C)c2nc(C=O)ccc21
IC50 (L1210 [1]): 20000 nM

Compound: CN1c2cccnc2N(C)c2nc(CNCCCNCCCCNCCCNCc3ccc4c(n3)N(C)c3ncccc3N4C)ccc21
IC50 (L1210 [1]): 710 nM
Activity (L1210 [14]): 72%

Further lines, with some results ahead:

IC50 (L1210 [1]): 2700 nM
Compound: CN1c2cccnc2N(C)c2nc(CNCCNCc3ccc4c(n3)N(C)c3ncccc3N4C)ccc21
Activity (L1210 [2]): 79%

IC50 (L1210 [1]): 1700 nM
Compound: CN1c2cccnc2N(C)c2nc(CNCCCCNCc3ccc4c(n3)N(C)c3ncccc3N4C)ccc21
Activity (L1210 [13]; in the assay text read “at 5 uM” for “at 100 uM”): inactive

IC50 (L1210 [1]): 480 nM
Compound: CN1c2cccnc2N(C)c2nc(CNCCCNCc3ccc4c(n3)N(C)c3cccnc3N4C)ccc21
Activity (L1210 [16]): 66%

IC50 (L1210 [1]): 710 nM
Compound: CN1c2cccnc2N(C)c2nc(CNCCCCCCCNCc3ccc4c(n3)N(C)c3ncccc3N4C)ccc21
Activity (L1210 [13]): inactive

IC50 (L1210 [1]): 3500 nM
Compound: CN(CCCNCc1ccc2c(n1)N(C)c1cccnc1N2C)CCCNCc1ccc2c(n1)N(C)c1cccnc1N2C
Activity (L1210 [20]): inactive

IC50 (L1210 [1]): 500 nM
Compound: CN1c2ccc(CNCCCCCCCNCc3ccc4c(n3)N(C)c3cccnc3N4C)nc2N(C)c2cccnc21
Activity (L1210 [21]): inactive

IC50 (L1210 [1]): 360 nM
Compound: CN1c2cccnc2N(C)c2nc(CNCCCNCCCNCc3ccc4c(n3)N(C)c3ncccc3N4C)ccc21
Activity (L1210 [9]): 65%
Activity (L1210 [10]): 18%

IC50 (L1210 [1]): 430 nM
Compound: CN1c2cccnc2N(C)c2nc(CNCCCNCc3ccc4c(n3)N(C)c3ncccc3N4C)ccc21
Activity (L1210 [9]): 68%

IC50 (L1210 [1]): 4000 nM
Compound: CN1c2ccc(CNCCCNCc3ccc4c(n3)N(C)c3cccnc3N4C)nc2N(C)c2cccnc21
Activity (L1210 [20]): inactive
